Columns and labels:
Assay type in all cases: functional
Mus musculus [1] = assay: Antiinflammatory activity against carrageenan-induced paw edema in Swiss albino mouse assessed as swelling thickness at 100 mg/kg, po after 90 mins
How it was run: (§1)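 Oral dosing in 0.5% CMC; vehicle to controls. Then carrageenan (0.5 mg/25 ll, freshly suspended in 154 mM saline) injected into the right hind paw subplantar tissue; saline into the left paw. Right-left footpad thickness difference measured by dial gauge calliper every 90 min over 6 h. Inhibition % is relative to vehicle control. n = 6; mean ± SEM.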

Mus musculus [2] = assay: Antiinflammatory activity against carrageenan-induced paw edema in Swiss albino mouse assessed as swelling thickness at 100 mg/kg, po after 180 mins; how it was run: as §1
Mus musculus [3] = assay: Antiinflammatory activity against carrageenan-induced paw edema in Swiss albino mouse assessed as swelling thickness at 100 mg/kg, po after 270 mins; how it was run: as §1
Mus musculus [4] = assay: Antiinflammatory activity against carrageenan-induced paw edema in Swiss albino mouse assessed as swelling thickness at 100 mg/kg, po after 360 mins; how it was run: as §1
Mus musculus [5] = assay: Inhibition of carrageenan-induced paw edema in Swiss albino mouse at 100 mg/kg, po after 90 mins relative to control; details: 1.5 h; how it was run: as §1
Mus musculus [6] = assay: Inhibition of carrageenan-induced paw edema in Swiss albino mouse at 100 mg/kg, po after 180 mins relative to control; details: 3 h; how it was run: as §1
Mus musculus [7] = assay: Inhibition of carrageenan-induced paw edema in Swiss albino mouse at 100 mg/kg, po after 270 mins relative to control; details: 4.5 h; how it was run: as §1
Mus musculus [8] = assay: Inhibition of carrageenan-induced paw edema in Swiss albino mouse at 100 mg/kg, po after 360 mins relative to control; details: 6 h; how it was run: as §1
Mus musculus [9] = assay: Antiinflammatory activity against carrageenan-induced paw edema in Swiss albino mouse assessed as swelling thickness at 10 mg/kg, po after 90 mins; how it was run: as §1
Mus musculus [10] = assay: Antiinflammatory activity against carrageenan-induced paw edema in Swiss albino mouse assessed as swelling thickness at 10 mg/kg, po after 180 mins; how it was run: as §1
Mus musculus [11] = assay: Antiinflammatory activity against carrageenan-induced paw edema in Swiss albino mouse assessed as swelling thickness at 10 mg/kg, po after 270 mins; how it was run: as §1
Mus musculus [12] = assay: Antiinflammatory activity against carrageenan-induced paw edema in Swiss albino mouse assessed as swelling thickness at 10 mg/kg, po after 360 mins; how it was run: as §1
Mus musculus [13] = assay: Inhibition of carrageenan-induced paw edema in Swiss albino mouse at 10 mg/kg, po after 90 mins relative to control; details: 1.5 h; how it was run: as §1
Mus musculus [14] = assay: Inhibition of carrageenan-induced paw edema in Swiss albino mouse at 10 mg/kg, po after 180 mins relative to control; details: 3 h; how it was run: as §1
Mus musculus [15] = assay: Inhibition of carrageenan-induced paw edema in Swiss albino mouse at 10 mg/kg, po after 270 mins relative to control; details: 4.5 h; how it was run: as §1
Mus musculus [16] = assay: Inhibition of carrageenan-induced paw edema in Swiss albino mouse at 10 mg/kg, po after 360 mins relative to control; details: 6 h; how it was run: as §1

COc1ccc2c(c1)c(CC(=O)O)c(C)n2C(=O)c1ccc(Cl)cc1 [INDOMETHACIN]
Activity (Mus musculus [1]): 31.9 10^-2mm
Activity (Mus musculus [2]): 34.8 10^-2mm
Activity (Mus musculus [3]): 36.5 10^-2mm
Activity (Mus musculus [4]): 39.7 10^-2mm
inhibition in vivo at 100 mg/kg (Mus musculus [5]): 28.8%
inhibition in vivo at 100 mg/kg (Mus musculus [6]): 32.4%
inhibition in vivo at 100 mg/kg (Mus musculus [7]): 37.9%
inhibition in vivo at 100 mg/kg (Mus musculus [8]): 42.3%
Activity (Mus musculus [9]): 34.5 10^-2mm
Activity (Mus musculus [10]): 39.1 10^-2mm
Activity (Mus musculus [11]): 37.5 10^-2mm
Activity (Mus musculus [12]): 40.2 10^-2mm
inhibition in vivo at 10 mg/kg (Mus musculus [13]): 35.2%
inhibition in vivo at 10 mg/kg (Mus musculus [14]): 34.2%
inhibition in vivo at 10 mg/kg (Mus musculus [15]): 42.1%
inhibition in vivo at 10 mg/kg (Mus musculus [16]): 44.2%

Reference: ChEMBL document CHEMBL1142894, “Preparation of 5-aryl-3-alkylthio-l,2,4-triazoles and corresponding sulfones with antiinflammatory-analgesic activity” (Bioorg Med Chem, 2007)
